Laboratory results from ChEMBL document CHEMBL1132376, “Synthesis, structure-activity relationships, and RARgamma-ligand interactions of nitrogen heteroarotinoids” (J Med Chem, 1999).

Columns and labels:
SW 954 = test: Percent of growth inhibition of Cell line SW954 (Vulvar) by the compound; assay type: functional, Homo sapiens
Summary of the method: (§1)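 Carcinoma cell lines were seeded at 2000–4000 cells/well and dosed the next day at 10 µM against a DMSO control. After 72 h cells were TCA-fixed, SRB-stained and the dye solubilized in Tris-HCl, then OD was read. Triplicates were averaged, and % inhibition = (1 − treated/control OD) × 100.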

[1] = molecular target: T1, Retinoic acid receptor alpha (Homo sapiens, UniProt P10276); test: Transcriptional activation in CV-1 cells expressing human Retinoic acid receptor alpha; assay type: functional, cell-based
T1 sequence (P10276 whole entry): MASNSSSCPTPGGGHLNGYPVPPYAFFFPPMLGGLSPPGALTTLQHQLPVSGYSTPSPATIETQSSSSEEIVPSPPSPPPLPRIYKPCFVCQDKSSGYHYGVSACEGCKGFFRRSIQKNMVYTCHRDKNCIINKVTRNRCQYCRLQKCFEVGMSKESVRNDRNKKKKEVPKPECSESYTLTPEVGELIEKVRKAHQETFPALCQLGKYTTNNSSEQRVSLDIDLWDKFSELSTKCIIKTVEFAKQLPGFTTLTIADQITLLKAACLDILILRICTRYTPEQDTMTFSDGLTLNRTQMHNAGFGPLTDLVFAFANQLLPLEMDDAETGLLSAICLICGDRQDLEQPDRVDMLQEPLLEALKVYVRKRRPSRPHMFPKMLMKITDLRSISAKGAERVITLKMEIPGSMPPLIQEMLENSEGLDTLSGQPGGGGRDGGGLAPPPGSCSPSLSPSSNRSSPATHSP
Summary of the method: (§2)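 CV-1 cells were cotransfected with a human RAR or mouse RXR subtype vector, βRARE-tk-CAT reporter and β-gal internal control. Retinoids were applied at 10^-10–10^-5 M (0.1% DMSO) for 24 h, then CAT/β-gal was measured by ELISA. Potency is the concentration giving half of the agent's own maximal activity. Triplicates were run in at least two experiments.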

[2] = The compound was evaluated for Tissue Transglutaminase induction
Summary of the method: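 HEL cells ((1–2) × 10^5/mL) were exposed to 10 µM retinoid for 48 h, washed in PBS and sonicated in Tris/NaCl/EDTA/PMSF buffer (pH 7.4). TGase was measured as Ca2+-dependent [14C]putrescine incorporation into N,N-dimethylcasein, counting acid-insoluble radioactivity, with Lowry protein. Efficacy is expressed relative to maximal t-RA activity.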

[3] = molecular target: T2, Retinoic acid receptor RXR-gamma (Mus musculus) (UniProt P28705); test: Percent transcriptional activation relative to 9-cis RA in CV-1 cells expressing Retinoid X receptor RXR gamma; assay type: functional, cell-based
T2 sequence (whole entry): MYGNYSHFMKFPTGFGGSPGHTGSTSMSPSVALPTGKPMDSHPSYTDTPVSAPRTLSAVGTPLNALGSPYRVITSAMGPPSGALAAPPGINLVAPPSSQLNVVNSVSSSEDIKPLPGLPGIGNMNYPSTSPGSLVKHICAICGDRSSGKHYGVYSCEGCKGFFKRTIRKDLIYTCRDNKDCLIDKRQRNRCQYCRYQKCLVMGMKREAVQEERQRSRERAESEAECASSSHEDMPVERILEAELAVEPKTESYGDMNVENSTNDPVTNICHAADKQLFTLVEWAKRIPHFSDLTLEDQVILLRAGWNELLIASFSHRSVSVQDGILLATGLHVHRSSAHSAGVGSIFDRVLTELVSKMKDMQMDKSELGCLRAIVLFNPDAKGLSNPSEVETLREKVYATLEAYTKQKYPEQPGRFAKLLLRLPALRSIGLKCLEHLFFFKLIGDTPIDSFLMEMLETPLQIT
Summary of the method: (§3)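 CV-1 cells were transiently cotransfected with a human RARα/β/γ or mouse RXRα/β/γ expression vector (100 ng), βRARE-tk-CAT reporter (500 ng) and β-gal control (100 ng). Retinoids (10^-10–10^-5 M, 0.1% DMSO) were added 16–18 h later for 24 h, and CAT and β-gal were read by ELISA. Efficacy = maximal activity ÷ 9-cis-RA maximal activity. Triplicates were run in at least two experiments.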

[4] = molecular target: T3, Retinoic acid receptor alpha (Homo sapiens) (UniProt P10276); test: Percent transcriptional activation relative to 9-cis RA in CV-1 cells expressing Retinoic acid receptor RAR alpha; assay type: functional, cell-based; summary of the method: as §3
T3 sequence (whole entry): T1 sequence (P10276 whole entry)

[5] = Percent transcriptional activation relative to 9-cis RA in CV-1 cells expressing Retinoid X receptor RXR alpha; assay type: functional, Mus musculus; summary of the method: as §3
SW 962 = test: Percent of growth inhibition of Cell line SW962 (Vulvar) by the compound; assay type: functional, Homo sapiens; summary of the method: as §1
[6] = molecular target: T4, Retinoic acid receptor RXR-gamma (Mus musculus, UniProt P28705); test: Transcriptional activation in CV-1 cells expressing Retinoid X receptor RXR gamma; assay type: functional, cell-based; summary of the method: as §2
T4 sequence (P28705 whole entry): T2 sequence (whole entry)

SiHa = test: Percent of growth inhibition of Cell line SiHa (Cervix) by the compound; assay type: functional, Homo sapiens; summary of the method: as §1
SCC-38 = test: Percent of growth inhibition of Cell line SCC-38(Head and Neck) by the compound; assay type: functional, Homo sapiens; summary of the method: as §1
SK-OV-3 = test: Percent of growth inhibition of Cell line SKOV-3(Ovarian) by the compound; assay type: functional, Homo sapiens; summary of the method: as §1
[7] = molecular target: T5, Retinoic acid receptor beta (Homo sapiens) (UniProt P10826); test: Percent transcriptional activation relative to 9-cis RA in CV-1 cells expressing Retinoic acid receptor RAR beta; assay type: functional, cell-based; summary of the method: as §3
T5 sequence (whole entry): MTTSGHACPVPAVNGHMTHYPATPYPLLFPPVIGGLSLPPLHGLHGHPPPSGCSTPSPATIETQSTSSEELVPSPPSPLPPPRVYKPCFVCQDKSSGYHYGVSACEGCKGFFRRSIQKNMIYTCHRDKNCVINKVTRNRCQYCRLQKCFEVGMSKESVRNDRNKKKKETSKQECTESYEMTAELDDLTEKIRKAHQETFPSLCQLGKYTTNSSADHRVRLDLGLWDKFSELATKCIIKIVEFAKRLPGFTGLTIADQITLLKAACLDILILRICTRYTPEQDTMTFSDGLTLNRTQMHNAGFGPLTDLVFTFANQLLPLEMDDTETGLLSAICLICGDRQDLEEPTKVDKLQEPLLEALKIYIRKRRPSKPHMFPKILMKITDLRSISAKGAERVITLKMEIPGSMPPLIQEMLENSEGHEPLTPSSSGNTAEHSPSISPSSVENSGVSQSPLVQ

Caov-3 cell line = test: Percent of growth inhibition of Cell line Caov-3(Ovarian) by the compound; assay type: functional, Homo sapiens; summary of the method: as §1
[8] = Transcriptional activation in CV-1 cells expressing Retinoid X receptor RXR alpha; assay type: functional, cell-based; summary of the method: as §2
[9] = molecular target: T6, Retinoic acid receptor RXR-beta (Mus musculus, UniProt P28704); test: Transcriptional activation in CV-1 cells expressing Retinoid X receptor RXR beta; assay type: functional, cell-based; summary of the method: as §2
T6 sequence (P28704 whole entry): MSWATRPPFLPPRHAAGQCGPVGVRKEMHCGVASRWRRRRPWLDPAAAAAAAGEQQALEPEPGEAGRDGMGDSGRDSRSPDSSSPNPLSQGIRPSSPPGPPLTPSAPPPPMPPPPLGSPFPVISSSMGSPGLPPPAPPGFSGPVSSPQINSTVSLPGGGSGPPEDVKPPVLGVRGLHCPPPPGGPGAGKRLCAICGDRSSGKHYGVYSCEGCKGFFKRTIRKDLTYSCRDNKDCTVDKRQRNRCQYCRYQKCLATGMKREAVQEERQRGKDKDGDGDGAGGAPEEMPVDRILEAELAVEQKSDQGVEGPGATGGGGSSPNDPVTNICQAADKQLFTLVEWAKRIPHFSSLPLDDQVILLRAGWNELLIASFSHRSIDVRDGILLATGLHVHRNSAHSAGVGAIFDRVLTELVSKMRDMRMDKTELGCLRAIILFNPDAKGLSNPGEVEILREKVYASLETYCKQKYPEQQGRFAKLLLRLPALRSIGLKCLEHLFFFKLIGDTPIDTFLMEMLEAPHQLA

CC-1 [10] = test: Percent inhibition of CC-1 cervical cell proliferation; assay type: functional, Homo sapiens; summary of the method: as §1
[11] = molecular target: T7, Retinoic acid receptor beta (Homo sapiens, UniProt P10826); test: Transcriptional activation in CV-1 cells expressing Retinoic acid receptor RAR beta; assay type: functional, cell-based; summary of the method: as §2
T7 sequence (P10826 whole entry): T5 sequence (whole entry)

[12] = molecular target: T8, Retinoic acid receptor RXR-beta (Mus musculus) (UniProt P28704); test: Percent transcriptional activation relative to 9-cis RA in CV-1 cells expressing Retinoid X receptor RXR beta; assay type: functional, cell-based; summary of the method: as §3
T8 sequence (whole entry): T6 sequence (P28704 whole entry)

[13] = Percent transcriptional activation relative to 9-cis RA in CV-1 cells expressing Retinoic acid receptor RAR gamma; assay type: functional, Homo sapiens; summary of the method: as §3
SCC-2 = test: Percent of growth inhibition of Cell line SCC-2(Head and Neck) by the compound; assay type: functional, Homo sapiens; summary of the method: as §1
CC-1 [14] = test: Percent of growth inhibition of Cell line CC-1(Cervix) by the compound; assay type: functional, Homo sapiens; summary of the method: as §1
[15] = Transcriptional activation in CV-1 cells expressing Retinoic acid receptor RAR gamma; assay type: functional, cell-based; settings: Homo sapiens; summary of the method: as §2

EC50 [1] [nM] | Induction [2] | Efficacy [3] [%] | Efficacy [4] [%] | EC50 [6] [nM] | Efficacy [7] [%] | EC50 [8] [nM] | EC50 [9] [nM] | EC50 [11] [nM] | Efficacy [12] [%] | SMILES | Inhibition (SW 954) [%] | Efficacy [5] [%] | Inhibition (SW 962) [%] | Inhibition (SiHa) [%] | Inhibition (SCC-38) [%] | Inhibition (SK-OV-3) [%] | Inhibition (Caov-3 cell line) [%] | Inhibition (CC-1 [10]) [%] | Efficacy [13] [%] | Inhibition (SCC-2) [%] | further results
217 | 49 | 47 | 59 | 27 | 71 | 12 | 47 | 41 | 45 | CCOC(=O)c1ccc(OC(=O)c2ccc3c(c2)C(C)(C)CCN3C(C)C)cc1 | 49 | 62 | 25 | 25 | 25 | 2 | 13 | 15 | 0 | 24 | 
1130 | 37 | 52 | 45 | 20 | 64 | 601 | 33 | 256 | 53 | CCOC(=O)c1ccc(OC(=O)c2ccc3c(c2)C(C)(C)CCN3C)cc1 | 35 | 47 | 15 | 40 | 20 | 0 | 0 | 25 | 0 | 20 | 
 |  |  |  |  |  |  |  |  |  | C/C(=C/c1ccc(C(=O)O)cc1)c1ccc2c(c1)C(C)(C)CCC2(C)C | 30 |  | 20 |  |  | 20 | 15 |  |  |  | 
 |  |  |  |  |  |  |  |  |  | CC1=C(/C=C/C(C)=C\C=C\C(C)=C\C(=O)O)C(C)(C)CCC1 [ALITRETINOIN] | 35 |  | 30 | 25 | 24 | 27 | 25 |  |  | 25 | Inhibition (CC-1 [14]): 15%
796 | 49 | 52 | 64 | 49 | 63 | 102 | 70 | 92 | 55 | CCOC(=O)c1ccc(OC(=O)c2cc3c(cc2C)N(C)CCC3(C)C)cc1 | 77 | 53 | 80 | 26 | 20 | 0 | 10 | 20 | 103 | 20 | EC50 [15]: 6 nM
